Active and inactive are the calls of the source. No cut-off for these calls is given here.
Assays:
SF-295 [1] = test: Cytotoxicity against human SF295 cells after 44 hrs by MTT assay; type: functional, cell-based; details: SF-295, 44 h
Method in brief: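 SF-295 glioblastoma cells grown in RPMI 1640 with 10% fetal calf serum and pen-strep at 37 °C, 5% CO2. Plated in 24-well plates and dosed at 65% confluency. Thiazolyl blue tetrazolium added 44 h after treatment. At 48 h, HCl/Triton X-100/isopropanol solubiliser added, then overnight at 37 °C with gentle agitation. Absorbance read at 540 nm, 630 nm reference.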

A549 [2] = test: Effect on morphology of human A549 cells at 500 nM after 24 hrs using DAPI staining by multi-photon microscopy; type: functional, cell-based
Method in brief: (§1)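 Cells grown on sterile coverslips to 65% confluency, then treated. Then fixed in 3.7% formaldehyde for 15 min, permeabilized in 0.2% Triton X-100 for 4 min, blocked in 1% BSA for 30 min and stained 20 min with phalloidin for F-actin. Mounted in DAPI-containing medium, imaged by multi-photon microscopy. SF-295 kept in RPMI 1640; A549 in F-12; both with 10% FCS.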

SF-295 [3] = test: Effect on morphology of human SF295 cells at 500 nM after 24 hrs using DAPI staining by multi-photon microscopy; type: functional, cell-based; method in brief: as §1
SF-295 [4] = test: Effect on morphology of human SF295 cells at 500 nM after 48 hrs using DAPI staining by multi-photon microscopy; type: functional, cell-based; method in brief: as §1
SF-295 [5] = test: Inhibition of ROCK in human SF295 cells assessed as change in morphology at 10 uM after 24 hrs using DAPI staining by multi-photon microscopy; type: cell-based; method in brief: as §1
A549 [6] = test: Cytotoxicity against human A549 cells after 44 hrs by MTT assay; type: functional, cell-based
Method in brief: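 A549 cells in F-12 medium with 10% fetal calf serum and pen-strep, 37 °C, 5% CO2, treated in 24-well plates at 65% confluency. MTT added 44 h after treatment; at 48 h, solubilizer (HCl, Triton X-100, isopropanol) added, overnight at 37 °C with gentle agitation. Absorbance read at 540 nm with 630 nm reference.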

SF-295 [7] = test: Effect on cytosolic localization in human SF295 cells assessed as increase in fluorescence intensity at 100 nM by fluorescence microscopy; type: functional, cell-based
Method in brief: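 SF-295 cells on sterile coverslips at 65% confluency, treated for varied intervals across a concentration range. Washed three times in complete medium to remove compound, mounted right away, and live compound fluorescence imaged by multi-photon microscopy against untreated-cell autofluorescence.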

A549 [8] = test: Effect on morphology of human A549 cells at 500 nM after 48 hrs using DAPI staining by multi-photon microscopy; type: functional, cell-based; method in brief: as §1
A549 [9] = test: Effect on morphology in human A549 cells assessed as induction of ruffled F-actin at 10 uM after 24 hrs using DAPI staining by multi-photon microscopy; type: functional, cell-based; method in brief: as §1
SF-295 [10] = test: Effect on morphology of human SF295 cells assessed as induction of ruffled F-actin at 10 uM after 24 hrs using DAPI staining by multi-photon microscopy; type: functional, cell-based; method in brief: as §1
SF-539 = test: Cytotoxicity against human SF539 cells after 44 hrs by MTT assay; type: functional; details: SF-539, 44 h
SNB-75 = test: Cytotoxicity against human SNB75 cells after 44 hrs by MTT assay; type: functional; details: SNB-75, 44 h

With `COc1cc(/C=C/c2cc(O)c(/C=C/c3cccc(O)c3)c(O)c2)cc2c1O[C@]1(C)CC[C@@H](O)C(C)(C)[C@H]1C2` the IC50 (SF-295 [1]) was 800 nM, the Activity (A549 [2]) was “inactive” and the Activity (SF-295 [3]) was “inactive”. The Activity (SF-295 [4]) was “Active”, the Activity (SF-295 [5]) was “Active” and the Activity (A549 [6]) was “Active”. The Activity (SF-295 [7]) was “Active” and the Activity (A549 [8]) was “inactive”.
With `C[C@@H](N)[C@H]1CC[C@H](C(=O)Nc2ccncc2)CC1` the Activity (A549 [9]) was “Active” and the Activity (SF-295 [10]) was “Active”.
`CC(C)=CCC/C(C)=C/Cc1c(O)cc(/C=C/c2cc(O)c3c(c2)C[C@@H]2C(C)(C)[C@H](O)[C@H](O)C[C@@]2(C)O3)cc1O` [SCHWEINFURTHIN A] was tested, and the GI50 (SF-295 [1]) was 11 nM, the GI50 (SF-539) was 10 nM and the GI50 (SNB-75) was 15 nM.
For `COc1cc(/C=C/c2cc(O)c(C/C=C(\C)CCC=C(C)C)c(O)c2)cc2c1O[C@]1(C)CC[C@@H](O)C(C)(C)[C@H]1C2`, the Activity (SF-295 [5]) was “Active”.

From ChEMBL document CHEMBL1152945, “Synthesis and biological activity of a fluorescent schweinfurthin analogue” (Bioorg Med Chem, 2009)
